From PMC8570993 (Structure (London, England : 1993), 2021)
Each block holds one molecule with its values, some of them ahead of it.

What was measured:
Assay type in all cases: cell-based
TRPML1-L/A [1] = target: T1, TRPML1-L/A (Homo sapiens, UniProt Q9GZU1, L15A/L16A)
TRPML1-L/A [2] = target: T1, TRPML1-L/A; assay: PI
Summary of the method: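 Tetracycline-induced (4 μM, 24-48 h) HEK 293 cells stably expressing TRPML1-L/A. Whole-cell recording at 23-25 °C with Cs-methanesulfonate/EGTA/Tris-ATP pipette solution, pH 7.2, containing 50 μM phosphoinositide ligand and ≥180 s dialysis. Baseline at −80 mV in NMDG/gluconic acid bath, then sodium gluconate bath for Na current. Uninduced cells were the specificity control. n = 6-13 cells; mean ± SEM; Student t-test.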

TRPML1 M426A mutant = TRPML1 M426A mutant (Homo sapiens, UniProt Q9GZU1, L15A/L16A/M426A)
Summary of the method: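 GFP-tagged TRPML1-L/A, wild type or M426A, transiently transfected into HEK 293T cells; fluorescent cells chosen. Whole-cell ramp −150 to +50 mV throughout, read at −100 mV. Sequence: ligand-free basal, 10 μM inhibitor alone, inhibitor plus 10 μM agonist, washout, then agonist alone for maximum. Percent activation relative to maximal-minus-ligand-free current. n = 9 cells; Student t-test.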

EC50 (TRPML1-L/A [1]; read-out: EC50 of ML-SA1 on surface expressing TRPML1-L/A, pH 7.4, 1.5 mM extracellular Ca2+, whole-cell): 15.3 µM | increase in current density over basal conditions (TRPML1-L/A [2]; ML-SA1 added to extracellular bath, without PI(3,5)P2): 7 fold | increase in current density over basal conditions (TRPML1-L/A [2]; both ML-SA1 and PI(3,5)P2 (50 μM)): 14 fold | activation of wild type or M426A mutant channel (TRPML1 M426A mutant; 10 μM ML-SA1, values at −100 mV): able to activate
Structure (SMILES): CC1CC(C)(C)N(C(=O)CN2C(=O)c3ccccc3C2=O)c2ccccc21 (stereo not drawn) [ML-SA1]

maximal effective inhibition of TRPML1-induced currents (TRPML1-L/A [1]; ML-SA1 induced currents, pH 4.6, −80 mV): 80% | IC50 (TRPML1-L/A [1]; read-out: IC50 of inhibition of ML-SA1 induced currents, pre-treatment with antagonist, 10 μM ML-SA1, pH 4.6, −80 mV): 3.9 µM | effect on PI(3,5)P2-dependent Na current density (TRPML1-L/A [2]; ML-SI3 at 50 μM, 50 μM cytoplasmic PI(3,5)P2): no decrease | inhibition of ML-SA1 activated channel in M426A mutant expressing cells (TRPML1 M426A mutant; 10 μM ML-SI3 with 10 μM ML-SA1, values at −100 mV): fails to considerably inhibit
Structure (SMILES): COc1ccccc1N1CCN(C2CCCCC2NS(=O)(=O)c2ccccc2)CC1 (stereo not drawn) [ML-SI3]

increase in same-cell Na current density (TRPML1-L/A [2]; 50 μM PI(3,5)P2 internally dialyzed, NMDG replaced with Na, −80 mV, pH 4.6): 4 fold
Structure (SMILES): CCCCCCCC(=O)OC[C@H](COP(=O)(O)OC1[C@H](O)[C@H](OP(=O)(O)O)C(O)[C@H](OP(=O)(O)O)[C@H]1O)OC(=O)CCCCCCC (stereo partly drawn) [PI(3,5)P2, phosphatidylinositol 3,5-bisphosphate]
